Laboratory results from paper PMC5609126 (ACS Chemical Neuroscience, 2017).

Legend:
P-gp [1] = assay: PET imaging in Mdr1a/b; type: in vivo, mice; conditions: for brain-to-blood AUC ratios: PET image-derived brain and blood curves
How it was run: (§1)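 Male FVB-background wild-type, Mdr1a/b(−/−) and Bcrp1(−/−) mice (28.3–39.7 g) were isoflurane-anaesthetised with jugular cannulas. They got 3.6–3.8 MBq radiotracer and 60 min dynamic PET in groups of 4–6, mostly on HRRT. One tracer's Mdr1a/b(−/−) vs WT study used nanoPET/CT and PET/MR. Ellipsoid ROIs gave brain TACs (SUV) and left-ventricle blood curves. Brain-to-blood AUC ratios were calculated from the AUCs.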

P-gp [2] = assay: P-gp blocking study with tariquidar, PET whole brain uptake; type: in vivo; conditions: Wistar rats; for increase in brain uptake after tariquidar vs baseline scans: tariquidar 15 mg/kg i.v. 30 min before tracer, PET whole brain
[3] = Biodistribution in selected organs; type: in vivo; conditions: Wistar rats, 5, 15, 60 min after injection
How it was run: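 Male Wistar rats (218–244 g) got 50 ± 2 MBq radiotracer i.v. by tail vein under isoflurane (2% in O2). They stayed conscious until sacrifice, except the 5 min group. Rats were killed under isoflurane at 5, 15 or 60 min (n = 3). Heart-puncture blood, heart, lungs, liver, kidneys, bone, cerebral cortex, cerebellum and remaining brain were weighed and gamma-counted. Results were expressed as %ID/g.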

PET imaging in wild-type = type: in vivo; conditions: WT mice, PET image-derived brain and blood curves
How it was run: as §1

[4] = Metabolite analysis in plasma and brain tissue after tracer injection; type: in vivo; conditions: Wistar rats, mean ± SD; for parent tracer, brain: brain tissue
How it was run: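 Male Wistar rats (230–291 g) got radiotracer (28 ± 4 or 43 ± 24 MBq, depending on tracer) by tail vein under isoflurane and stayed conscious until sacrifice at 5, 15 or 60 min (n = 3). Heparinised plasma was run on a tC18 cartridge: the water wash was the polar metabolite fraction and the methanol eluate the nonpolar parent fraction, analysed by HPLC. Half-brains were homogenised in cold H2O/MeCN (1:1), centrifuged, and supernatants run on HPLC.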

BCRP = assay: PET imaging in Bcrp1; type: in vivo; conditions: Bcrp1(-/-) mice, PET image-derived brain and blood curves
How it was run: as §1

| Structure (SMILES) | brain-to-blood AUC ratios (P-gp [1]; Mdr1a/b(-/-) mice) | higher brain uptake in Mdr1a/b(-/-) mice compared with wild-type mice (P-gp [1]; during the first 10 min, PET whole brain) [fold] | time of highest brain uptake (P-gp [2]; PET whole brain time-activity curve, tariquidar blocking study) [min] | increase in brain uptake after tariquidar vs baseline scans (P-gp [2]) [fold] | bone uptake (defluorination) [3] | brain uptake [3] | brain-to-blood AUC ratios (PET imaging in wild-type) | parent tracer, brain ([4]; 15 min after injection) | parent tracer, plasma ([4]; 15 min after injection) | parent tracer, plasma ([4]; 60 min after injection) | brain-to-blood AUC ratios (BCRP) | SUV plateau of brain uptake (P-gp [1]; Mdr1a/b(-/-) mice, at the end of the scan (60 min)) | higher brain uptake in Mdr1a/b(-/-) mice than in wild-type mice (P-gp [1]; maximum level over 60 min scan, PET whole brain) [fold] | parent tracer, brain ([4]; 5 min after injection) | parent tracer, brain ([4]; 60 min after injection) | parent tracer, plasma ([4]; 5 min after injection) |
| --- | --- | --- | --- | --- | --- | --- | --- | --- | --- | --- | --- | --- | --- | --- | --- | --- |
| COc1ccc(CCN(CC[18F])CCC[C@](C#N)(c2ccc(OC)c(OC)c2)C(C)C)cc1OC [[^18F]1, (R)-5-((3,4-Dimethoxyphenethyl)(2-[^18F]fluoroethyl)amino)-2-(3,4-dimethoxyphenyl)-2-isopropylpentanenitrile] | 0.98 ± 0.07 | 1.4 | 5 | 3.6 | bone uptake was low and did not increase over time | low brain uptake | 0.52 ± 0.05 | 14 ± 2 Percentage of total radioactivity | 19 ± 2 Percentage of total radioactivity | 3 ± 1 Percentage of total radioactivity | 0.88 ± 0.06 |  |  |  |  |  |
| COc1ccc([C@@](C#N)(CCCNCCc2ccc(OCC[18F])c(OC)c2)C(C)C)cc1OC [[^18F]2, (R)-2-(3,4-Dimethoxyphenyl)-5-((4-(2-[^18F]fluoroethoxy)-3-methoxyphenethyl)amino)-2-isopropylpentanenitrile] | 0.75 ± 0.14 |  |  | 2.4 | low bone uptake |  | 0.18 ± 0.04 | 17 ± 7 Percentage of total radioactivity | 8 ± 3 Percentage of total radioactivity | 4 ± 1 Percentage of total radioactivity | 0.20 ± 0.02 | about 0.9 SUV | ≤ 6.4 | 26 ± 6 Percentage of total radioactivity | 6 ± 1 Percentage of total radioactivity | 20 ± 3 Percentage of total radioactivity |
